Experimental data from ChEMBL document CHEMBL1130352, “3-[[(4-Aryl-1-piperazinyl)alkyl]cyclohexyl]-1H-indoles as dopamine D2 partial agonists and autoreceptor agonists” (J Med Chem, 1997).
Active and inactive are the calls of the source. The rule behind the calls is not given here.

Tests used:
[1] = system: Mus musculus; assay: In vivo inhibition of locomotor activity in mice following i.p. administration.; assay type: functional; conditions: ip
Outline: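 Mice dosed ip, then immediately tested for 1 h in darkened cylindrical photobeam chambers. Activity expressed as percent inhibition versus vehicle-treated mice. ED50 with 95% confidence range from three to six doses, 6–18 animals per dose.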

[2] = molecular target: T1, D(2) dopamine receptor (Rattus norvegicus, UniProt P61169); assay: In vitro binding affinity for dopamine receptor D2 on rat striatal membranes by [3H]spiperone displacement.; design: species or system Striatum, Membrane
Outline: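 Displacement of [3H]spiperone (0.2 nM final) from rat striatal membranes; nonspecific binding defined with 1 μM (+)-butaclamol. IC50 determined, reported as Ki.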

[3] = system: Rattus norvegicus; assay: Percent reversal of DOPA synthesis in the striatum of gamma-butyrolactone-treated rats at 10 mg/kg by intraperitoneal route; Increase; assay type: functional, organism-based; design: dose 10 mg/kg
Outline: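 Male Long Evans rats given compound ip 1 h before sacrifice; GBL (750 mg/kg ip) plus NSD 1015 (100 mg/kg ip) 30 min before sacrifice. Striatal DOPA measured by HPLC with electrochemical detection. Result given as percent reversal between the GBL + NSD 1015 control (0%) and the vehicle + NSD 1015 control (100%); n = 4–5 animals.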

[4] = system: Rattus norvegicus; assay: Inhibition of spontaneous locomotor activity after intraperitoneal injection into rat at 30 mg/kg; assay type: functional; conditions: ip
[5] = system: Rattus norvegicus; assay: Inhibition of spontaneous locomotor activity after intraperitoneal injection into rat at 3 mg/kg; assay type: functional; conditions: ip
[6] = system: Rattus norvegicus; assay: Percent reversal of DOPA levels in the striatum of gamma-butyrolactone-treated rats at 10 mg/kg by intraperitoneal route; assay type: functional
Outline: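 Male Long Evans rats received 10 mg/kg ip 1 h before sacrifice, with GBL (750 mg/kg ip) and NSD 1015 (100 mg/kg ip) 30 min before sacrifice. Striatal DOPA was quantified by HPLC-electrochemical detection and expressed as percent reversal between GBL + NSD 1015 (0%) and vehicle + NSD 1015 (100%) controls; n = 4-5 rats.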

[7] = organism: Rattus norvegicus; assay: Inhibition of spontaneous locomotor activity after peroral injection into rat; assay type: functional
Outline: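 Rats dosed orally before a 30 min test in darkened cylindrical photobeam chambers. Percent inhibition of activity relative to vehicle-treated rats; ED50 with 95% confidence range from three to six doses, 6–18 animals per dose.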

[8] = organism: Rattus norvegicus; assay: Compound was evaluated for ability to reverse gamma-butyrolactone (GBL)-induced sunthesis of DOPA in rat corpus striatum; assay type: functional
Outline: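 Male Long Evans rats dosed 1 h before sacrifice; GBL 750 mg/kg ip plus NSD 1015 100 mg/kg ip given 30 min before sacrifice. Striatal DOPA measured by HPLC with electrochemical detection. ED50 read graphically as the dose giving 50% reversal of the GBL-induced rise in DOPA accumulation; 0% = GBL + NSD 1015, 100% = vehicle + NSD 1015.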

[9] = Inhibition of sidman avoidance in squirrel monkey after peroral administration; assay type: functional; conditions: po
Outline: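 Squirrel monkeys dosed orally; conditioned (Sidman) avoidance recorded for 6 h. Effect expressed as percent avoidance responding relative to control performance over the 4 h of peak effect; ED50 in mg/kg po.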

[10] = Decrease in squirrel monkey striatal dopamine overflow measured via in vivo microdialysis after administering a dose of 3 mg/kg intraperitoneally; assay type: functional; design: scale not given: the % may be the effect or the level left; conditions: route intraperitoneal
[11] = molecular target: D(3) dopamine receptor (Homo sapiens, UniProt P35462); assay: In vitro binding affinity towards human recombinant Dopamine receptor D3 receptor expressed in CHO-K1 cells was determined using [3H]spiperone as radioligand
[12] = system: Rattus norvegicus; assay: Stereotypy in rats (intraperitoneal); assay type: functional; conditions: ip
Outline: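 A trained observer rated rats for repetitive sniffing, licking and gnawing, 30 s per rat; a behaviour counted only if continuously present for at least 15 s. Rats observed 1 h after the test compound, then given the D1 agonist SKF 38393 and observed for another hour.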

[13] = system: Mus musculus; assay: Inhibition of apomorphine-induced climbing in mice after intraperitoneal injection; assay type: functional; conditions: ip
Outline: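 Mice received apomorphine 1 mg/kg sc and returned to cages. Test compound or vehicle given ip 5 min later, and climbing scored 10 min after that; ED50 in mg/kg ip.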

[14] = molecular target: T1, D(2) dopamine receptor; assay: Binding affinity was determined in vitro on rat striatum using [3H]N-propylnorapomorphine against Dopamine receptor D2; assay type: tissue-based
Outline: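 Rat striatal membranes; [3H]-NPA agonist radioligand at 0.35 nM final, labelling high-affinity state D2 sites; nonspecific binding defined with 2 μM (+)-butaclamol. IC50 determined by displacement, reported as Ki (nM).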

[15] = molecular target: T2, D(4) dopamine receptor (Homo sapiens, UniProt P21917); assay: In vitro binding affinity towards human recombinant Dopamine receptor D4 expressed in CHO-K1 cells was determined using [3H]spiperone as radioligand; assay type: cell-based
T2 sequence (P21917 whole entry): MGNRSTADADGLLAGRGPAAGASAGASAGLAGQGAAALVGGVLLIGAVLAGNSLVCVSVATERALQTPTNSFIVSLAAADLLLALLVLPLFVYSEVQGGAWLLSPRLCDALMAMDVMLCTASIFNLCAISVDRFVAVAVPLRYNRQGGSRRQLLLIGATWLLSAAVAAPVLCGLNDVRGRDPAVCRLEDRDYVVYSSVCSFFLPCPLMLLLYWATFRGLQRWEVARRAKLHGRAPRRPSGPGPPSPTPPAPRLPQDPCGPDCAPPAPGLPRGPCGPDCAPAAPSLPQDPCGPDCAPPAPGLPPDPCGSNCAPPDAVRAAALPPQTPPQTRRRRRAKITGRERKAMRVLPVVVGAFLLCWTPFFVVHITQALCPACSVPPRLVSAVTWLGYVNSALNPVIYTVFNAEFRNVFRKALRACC
Outline: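 CHO K1 cells stably transfected with human recombinant DA D4.2 receptor subtype; membranes incubated with [3H]spiperone (0.2 nM final); Ki values determined.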

[16] = system: Rattus norvegicus; assay: Decrease of rat striatal dopamine overflow after intraperitoneal injection of 10 mg/kg measured via in vivo microdialysis; assay type: functional; design: scale not given: the % may be the effect or the level left
Outline: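 Adult male Sprague-Dawley rats (200-250 g) under urethane in a stereotaxic frame, with a 4 mm probe in striatum perfused with artificial CSF at 2 μL/min. Dialysate collected every 20 min and assayed for catecholamines by HPLC-electrochemical detection, after 10 mg/kg ip; n = 4.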

[17] = system: Rattus norvegicus; assay: Decrease in dopamine neuronal firing rate in rats after intraperitoneal injection of 2.5 mg/kg; assay type: functional; design: scale not given: the % may be the effect or the level left
[18] = organism: Rattus norvegicus; assay: Inhibition of spontaneous locomotor activity after peroral injection into rat; Stimulation of locomotory activity; assay type: functional, organism-based

T1 sequence (P61169 whole entry): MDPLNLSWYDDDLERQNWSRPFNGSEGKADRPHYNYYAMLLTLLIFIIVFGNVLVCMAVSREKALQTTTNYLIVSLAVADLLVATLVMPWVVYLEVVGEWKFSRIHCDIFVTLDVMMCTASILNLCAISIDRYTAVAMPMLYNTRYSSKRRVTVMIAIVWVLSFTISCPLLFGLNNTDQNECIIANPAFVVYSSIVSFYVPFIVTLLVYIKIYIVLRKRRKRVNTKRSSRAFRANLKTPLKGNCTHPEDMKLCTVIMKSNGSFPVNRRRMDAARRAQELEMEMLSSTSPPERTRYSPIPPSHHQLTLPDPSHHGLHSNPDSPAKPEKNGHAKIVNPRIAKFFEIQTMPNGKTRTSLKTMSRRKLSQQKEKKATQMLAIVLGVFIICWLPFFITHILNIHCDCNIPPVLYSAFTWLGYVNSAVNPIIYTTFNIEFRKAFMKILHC
Chain of D(3) dopamine receptor (P35462 whole entry): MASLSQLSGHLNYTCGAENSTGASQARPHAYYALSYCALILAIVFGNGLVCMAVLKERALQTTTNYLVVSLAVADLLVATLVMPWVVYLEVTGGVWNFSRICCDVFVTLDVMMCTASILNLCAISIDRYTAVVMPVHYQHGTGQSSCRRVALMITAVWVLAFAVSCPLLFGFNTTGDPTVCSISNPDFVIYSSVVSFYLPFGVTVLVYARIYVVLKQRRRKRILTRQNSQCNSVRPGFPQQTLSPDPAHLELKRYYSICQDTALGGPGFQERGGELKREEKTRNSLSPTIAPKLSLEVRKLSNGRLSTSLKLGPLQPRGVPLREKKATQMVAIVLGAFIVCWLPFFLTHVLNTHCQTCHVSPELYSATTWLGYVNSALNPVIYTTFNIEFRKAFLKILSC

SMILES	ED50 [1] [mg/kg]	Ki [2] [nM]	Reversal [6] [%]	ED50 [7] [mg/kg]	other results
c1ccc(N2CCN(CC[C@H]3CC[C@H](c4c[nH]c5ccccc54)CC3)CC2)cc1	13.9	124			Reversal [3]: inactive
Cn1cc([C@H]2CC[C@H](CCN3CCN(c4ccccn4)CC3)CC2)c2ccccc21	> 30	83			
c1ccc(N2CCN(C[C@H]3CC[C@@H](c4c[nH]c5ccccc54)CC3)CC2)nc1	1.2	122			inhibition in vivo at 30 mg/kg [4]: 1.8%; inhibition in vivo at 3 mg/kg [5]: 57%
C1=C(c2cccs2)CCN(CC[C@H]2CC[C@H](c3c[nH]c4ccccc43)CC2)C1	11.6	630			
c1ccc(N2CCN(CC[C@H]3CC[C@@H](c4c[nH]c5ccccc54)CC3)CC2)nc1	4.7	139	60	12.2	
c1ccc(N2CCN(CC[C@H]3CC[C@H](c4c[nH]c5ccccc54)CC3)CC2)nc1	1.4	50	44	4.8	ED50 [8]: 6.6 mg/kg; ED50 [9]: 1 mg/kg; Activity [10]: 38%; Ki [11]: 29 nM; ED50 [12]: > 24 mg/kg; ED50 [13]: > 30 mg/kg; Ki [14]: 2.6 nM; Ki [15]: 73 nM; Activity [16]: 33%; Activity [17]: 100%
Fc1ccc(N2CCN(CC[C@H]3CC[C@H](c4c[nH]c5ccccc54)CC3)CC2)cc1	> 30	645			
c1ccc(N2CCN(C[C@H]3CC[C@H](c4c[nH]c5ccccc54)CC3)CC2)nc1	2.3	85	81	8.8	
COc1ccc2[nH]cc([C@H]3CC[C@H](CCN4CCN(c5ccccn5)CC4)CC3)c2c1	2.2	29	88	> 30	
C1=C(c2ccccc2)CCN(CC[C@H]2CC[C@@H](c3c[nH]c4ccccc43)CC2)C1	10.5	28	5		
c1ccc(N2CCN([C@H]3CC[C@H](c4c[nH]c5ccccc54)CC3)CC2)nc1	1.2	457	38	13.7	
C1=C(c2c[nH]c3ccccc23)CCC(CCN2CCN(c3ccccn3)CC2)C1 (centres undefined)		270			
c1ccc(N2CCN([C@H]3CC[C@@H](c4c[nH]c5ccccc54)CC3)CC2)nc1	> 30				
Oc1ccc2[nH]cc(CCCCN3CC=C(c4ccccc4)CC3)c2c1 [ROXINDOLE]	0.25	14	70	47.6	
c1cnc(N2CCN(CC[C@H]3CC[C@H](c4c[nH]c5ccccc54)CC3)CC2)nc1	3.3	161	34	18.6	
C1=C(c2ccccc2)CCN(CC[C@H]2CC[C@H](c3c[nH]c4ccccc43)CC2)C1	7.2	8.7		> 30	Reversal [3]: inactive
Fc1ccc2[nH]cc([C@H]3CC[C@H](CCN4CCN(c5ccccn5)CC4)CC3)c2c1	9	110	100		ED50 [18]: Stimulant
C1=C(c2ccccc2)CC[C@H](CCN2CCN(c3ccccn3)CC2)C1		412			
Oc1ccc2[nH]cc([C@H]3CC[C@H](CCN4CCN(c5ccccn5)CC4)CC3)c2c1	0.6	8.6	25	> 30	
